Assays:
H4IIE cells [1] = type: cell-based; conditions: 24 hr
Caspase 3 = assay: CeeTox apoptosis; type: cell-based, rat; conditions: H4IIE cells; for Caspase 3 Activity (Index/Dose): dose: dose at which the index was seen; for Caspase 3 Activity (Index/Dose): index: index of RFU
P-glycoprotein (PgP) = assay: P-glycoprotein; type: cell-based, rat; conditions: H4IIE cells, MTT, 24 hr, single exposure concentration (20 or 50 μM), without CSA
S. typhimurium TA989 = assay: Ames test for mutagenicity, frame-shift strain; type: cell-based; conditions: first TA98 column; for TA98+S9: with S9, up to 10 μM; for TA98−S9: without S9, up to 10 μM
CYP1A2 = target: T1, CYP1A2 (Homo sapiens, UniProt P05177); assay: Cloe Screen Cytochrome P450 Inhibition assay; type: in vitro ADME; conditions: for CYP1A2 inhibition classification: classified from IC50
T1 sequence (P05177 1-516): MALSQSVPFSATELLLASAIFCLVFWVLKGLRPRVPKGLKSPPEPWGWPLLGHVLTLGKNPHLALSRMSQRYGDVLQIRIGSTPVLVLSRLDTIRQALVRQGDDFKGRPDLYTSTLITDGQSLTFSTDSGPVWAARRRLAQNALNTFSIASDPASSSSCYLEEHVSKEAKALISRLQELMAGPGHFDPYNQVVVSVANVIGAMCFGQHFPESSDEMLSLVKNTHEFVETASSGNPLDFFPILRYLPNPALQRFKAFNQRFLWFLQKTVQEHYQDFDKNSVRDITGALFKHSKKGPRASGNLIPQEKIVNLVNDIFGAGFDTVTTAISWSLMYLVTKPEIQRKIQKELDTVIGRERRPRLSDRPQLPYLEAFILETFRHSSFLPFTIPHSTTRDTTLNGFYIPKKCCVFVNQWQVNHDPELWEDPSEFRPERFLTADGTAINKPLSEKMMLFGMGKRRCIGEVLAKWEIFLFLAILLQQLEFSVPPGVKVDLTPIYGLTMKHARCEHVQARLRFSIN

CYP2C9 = CYP2C9 (Homo sapiens, UniProt P11712); assay: Cloe Screen Cytochrome P450 Inhibition assay; type: in vitro ADME
Chain of CYP2C9 (P11712 whole entry): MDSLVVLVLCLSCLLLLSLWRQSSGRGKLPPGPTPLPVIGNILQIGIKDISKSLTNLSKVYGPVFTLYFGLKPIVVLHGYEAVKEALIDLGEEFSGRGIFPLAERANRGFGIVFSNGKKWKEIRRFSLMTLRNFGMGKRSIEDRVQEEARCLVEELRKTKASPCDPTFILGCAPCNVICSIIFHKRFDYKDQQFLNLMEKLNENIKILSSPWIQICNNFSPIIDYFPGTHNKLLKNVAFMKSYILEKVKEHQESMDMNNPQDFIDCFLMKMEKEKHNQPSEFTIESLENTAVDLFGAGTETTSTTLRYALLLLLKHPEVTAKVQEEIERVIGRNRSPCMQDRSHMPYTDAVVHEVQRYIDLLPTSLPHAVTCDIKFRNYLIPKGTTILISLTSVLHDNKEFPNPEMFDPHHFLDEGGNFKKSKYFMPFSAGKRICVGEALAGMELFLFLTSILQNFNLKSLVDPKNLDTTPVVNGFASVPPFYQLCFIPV

CYP3A4 = CYP3A4 (Homo sapiens, UniProt P08684); assay: Cloe Screen Cytochrome P450 Inhibition assay; type: in vitro ADME
Chain of CYP3A4 (P08684 2-503): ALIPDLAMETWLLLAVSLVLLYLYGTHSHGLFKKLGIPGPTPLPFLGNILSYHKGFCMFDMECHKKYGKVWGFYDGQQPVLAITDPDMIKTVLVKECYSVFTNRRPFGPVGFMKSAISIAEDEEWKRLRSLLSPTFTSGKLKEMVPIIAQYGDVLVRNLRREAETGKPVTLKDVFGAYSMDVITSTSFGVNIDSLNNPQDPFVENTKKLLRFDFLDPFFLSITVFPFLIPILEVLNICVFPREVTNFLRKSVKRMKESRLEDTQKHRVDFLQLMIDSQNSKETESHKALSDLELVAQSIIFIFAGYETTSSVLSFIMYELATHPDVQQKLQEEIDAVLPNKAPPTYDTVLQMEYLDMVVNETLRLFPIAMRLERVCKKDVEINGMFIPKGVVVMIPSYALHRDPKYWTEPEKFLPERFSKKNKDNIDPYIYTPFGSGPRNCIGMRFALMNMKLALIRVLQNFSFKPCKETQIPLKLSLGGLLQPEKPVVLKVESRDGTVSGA

CYP2D6 = CYP2D6 (Homo sapiens, UniProt P10635); assay: Cloe Screen Cytochrome P450 Inhibition assay; type: in vitro ADME
Chain of CYP2D6 (P10635 whole entry): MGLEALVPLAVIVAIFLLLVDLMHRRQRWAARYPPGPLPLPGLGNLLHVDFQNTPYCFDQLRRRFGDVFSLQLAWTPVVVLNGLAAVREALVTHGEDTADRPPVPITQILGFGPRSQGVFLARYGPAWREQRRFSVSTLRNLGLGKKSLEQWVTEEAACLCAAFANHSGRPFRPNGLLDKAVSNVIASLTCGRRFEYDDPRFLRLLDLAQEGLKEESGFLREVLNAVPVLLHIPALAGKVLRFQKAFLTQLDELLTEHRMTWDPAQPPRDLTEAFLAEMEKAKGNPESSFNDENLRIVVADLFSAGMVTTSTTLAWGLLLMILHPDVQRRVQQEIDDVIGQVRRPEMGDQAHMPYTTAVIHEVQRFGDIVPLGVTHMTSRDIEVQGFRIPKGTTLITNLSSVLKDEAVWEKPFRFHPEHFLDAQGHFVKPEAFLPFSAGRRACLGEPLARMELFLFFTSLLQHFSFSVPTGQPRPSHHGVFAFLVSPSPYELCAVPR
Outline: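 Run blinded. […] Metabolite formation was monitored by LC-MS/MS. IC50 was calculated from the decrease in metabolite formation relative to vehicle control. Quinidine served as positive control inhibitor.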

CYP2C19 = CYP2C19 (Homo sapiens, UniProt P33261); assay: Cloe Screen Cytochrome P450 Inhibition assay; type: in vitro ADME
Chain of CYP2C19 (P33261 whole entry): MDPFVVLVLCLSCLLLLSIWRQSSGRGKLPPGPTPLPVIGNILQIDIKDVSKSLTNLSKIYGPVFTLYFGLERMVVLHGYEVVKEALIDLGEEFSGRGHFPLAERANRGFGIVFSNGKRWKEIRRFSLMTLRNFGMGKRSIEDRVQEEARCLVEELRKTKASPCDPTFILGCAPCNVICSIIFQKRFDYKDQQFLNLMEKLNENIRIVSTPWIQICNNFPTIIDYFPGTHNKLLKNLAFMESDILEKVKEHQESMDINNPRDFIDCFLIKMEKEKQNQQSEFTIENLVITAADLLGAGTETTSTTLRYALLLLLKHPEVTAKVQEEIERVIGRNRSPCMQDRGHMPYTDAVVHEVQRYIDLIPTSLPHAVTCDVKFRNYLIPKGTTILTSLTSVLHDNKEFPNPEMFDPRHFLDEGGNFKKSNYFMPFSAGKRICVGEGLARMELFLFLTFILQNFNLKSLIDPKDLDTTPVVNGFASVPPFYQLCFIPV

P-glycoprotein (MDR1) = assay: BBB penetration; type: in vitro ADME, canine; conditions: dog, MDCK-MDR1
Outline: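 MDCK cells transfected with human MDR1 (P-gp) were grown to a confluent monolayer over 4 days. Test compound was added apically, and A→B transport was followed over 60 min; B→A transport was also measured. Compound on each side was quantified by GC/MS. Papp was calculated for both directions, and efflux ratio = Papp B→A/Papp A→B. High BBB potential: Papp A→B ≥3.0×10⁻⁶ cm/s and efflux <3.0.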

H4IIE cells [2] = assay: CeeTox cellular ATP content; conditions: 24 hr
H4IIE cells [3] = assay: CeeTox cell mass; conditions: 24 hr
H4IIE cells [4] = assay: CeeTox membrane toxicity; conditions: 24 hr, α-GST leakage
[5] = test system: Intracellular glutathione (GSH); assay: CeeTox intracellular glutathione; conditions: H4IIE cells
8-Isoprostane (8-ISO) = assay: CeeTox lipid peroxidation measured as 8-isoprostane; conditions: H4IIE cells, 8-ISO score

SMILES	MTT TC50 (H4IIE cells [1])	Caspase 3 Activity (Index/Dose): dose (Caspase 3)	Caspase 3 Activity (Index/Dose): index (Caspase 3)	% Control(Compound) (P-glycoprotein (PgP))	TA98+S9 (S. typhimurium TA989)	TA98−S9 (S. typhimurium TA989)	IC50 (CYP1A2)	IC50 (CYP2C9)	IC50 (CYP3A4)	IC50 (CYP2D6)	IC50 (CYP2C19)	Papp A→B at 60 min (P-glycoprotein (MDR1))	efflux ratio at 60 min (P-glycoprotein (MDR1))	ATP TC50 (H4IIE cells [2])	Cell Mass TC50 (H4IIE cells [3])	MemTox TC50 (H4IIE cells [4])	Total GSH TC50 [5]	Membrane Lipid Peroxidation (8-Isoprostane (8-ISO))	CYP1A2 inhibition classification (CYP1A2)
CCc1ccc2oc(-c3ccc(O)c(O)c3)c(O)c(=O)c2c1 [CSMC-9, 6-ethyl-3,3',4'-trihydroxy flavone]	81 µM	300	1 (0–200 = 1)	97.0 % Control	Negative (Not mutagenic < 10 μM (NEGATIVE))	Negative (Not mutagenic < 10 μM (NEGATIVE))	11.6 µM	> 10 µM	> 10 µM	> 10 µM	> 10 µM	40.9 ×10⁻⁶ cm/s	0.19	80 µM	82 µM	>300 µM	149 µM	0	
COc1cc(-c2oc3cc(C)c(C)cc3c(=O)c2O)ccc1O [CSMC-15, 6,7-dimethyl-3,4'-dihydroxy-3'-methoxyflavone]	74 µM	300	1 (0–200 = 1)	70.8 % Control	Negative (Not mutagenic < 10 μM (NEGATIVE))	Negative (Not mutagenic < 10 μM (NEGATIVE))	> 25 µM	> 10 µM	> 10 µM	> 10 µM	> 10 µM	4.08 ×10⁻⁶ cm/s	0.4	78 µM	79 µM	>300 µM	76 µM	0	
CC(C)Oc1cc(-c2ccc(O)c(O)c2)nc2ccccc12 [CSMC-17, 4-isopropoxy-2-(3,4-dihydroxyphenyl)quinoline]	298 µM			80.8 % Control	Negative (Not mutagenic < 10 μM (NEGATIVE))	Negative (Not mutagenic < 10 μM (NEGATIVE))	7.49 µM	> 10 µM	> 10 µM	> 10 µM	> 10 µM			217 µM	241 µM	>300 µM	295 µM	0	moderate inhibition
COc1cc(-c2ccc(O)c(O)c2)nc2ccccc12 [CSMC-12, 4-methoxy-2-(3,4-dihydroxyphenyl)quinoline]	293 µM			85.9 % Control	Negative (Not mutagenic < 10 μM (NEGATIVE))	Negative (Not mutagenic < 10 μM (NEGATIVE))	3.7 µM	> 10 µM	> 10 µM	> 10 µM	> 10 µM			223 µM	208 µM	>300 µM	>300 µM	1 (1 = Modest increase with maximum values ≤ 15 pg/mL)	moderate inhibition
CCOc1cc(-c2ccc(O)c(O)c2)nc2ccccc12 [CSMC-16, 4-ethoxy-2-(3,4-dihydroxyphenyl)quinoline]	170 µM			81.3 % Control	Negative (Not mutagenic < 10 μM (NEGATIVE))	Negative (Not mutagenic < 10 μM (NEGATIVE))	3.99 µM	> 10 µM	> 10 µM	> 10 µM	> 10 µM			162 µM	215 µM	>300 µM	243 µM	0	moderate inhibition
